Compounds with a hit are over-represented: about 3.5% of the library has one in this group of screens.
MrgX1 antag = antagonists of human MrgX1 receptor, primary screen, HEK293 cells, Fluo-4 calcium flux | BAM8-22 antagonism; active compounds read low | B-score at 10 µM | 310,000 tested, 1.3% active | AID 588676, 2011;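 active = calcium-response B-score plate-corrected more than 3 library SD below zero, starting fluorescence within 5 deviations, no agonist response on first addition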;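 also: peak minus trough fluorescence over baseline after final BAM8-22 challenge near maximal dose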
Target sequence (Q96LB2 whole entry, looked up): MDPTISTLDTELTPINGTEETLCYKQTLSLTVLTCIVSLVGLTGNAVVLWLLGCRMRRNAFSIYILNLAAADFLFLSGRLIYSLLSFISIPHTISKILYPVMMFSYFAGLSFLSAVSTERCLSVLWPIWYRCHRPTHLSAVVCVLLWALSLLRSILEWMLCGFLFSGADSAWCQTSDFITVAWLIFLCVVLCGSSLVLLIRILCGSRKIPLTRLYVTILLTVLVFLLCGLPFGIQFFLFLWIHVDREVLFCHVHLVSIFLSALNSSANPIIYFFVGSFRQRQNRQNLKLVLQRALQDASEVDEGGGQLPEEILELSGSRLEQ
MrgX1 ag = agonists of human MrgX1 receptor, primary screen, HEK293 cells, Fluo-4 calcium flux; AID 588627, 2011; Mas-related G-protein coupled receptor member X1 (Homo sapiens), Q96LB2; 310,000 tested, 0.44% active; B-score at 10 µM; Fluo-4 calcium fluorescence, agonist mode; active compounds read high;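 active = calcium response B-score plate-corrected fluorescence ratio at least 3 library SD, with starting fluorescence B-score inside 5 SD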
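times = overnight plating, then 30 min 37 °C plus 30 min room-temperature dye loading | assay system = stable human MrgX1 HEK293 cell line | input = fifteen thousand cells per well | signal = kinetic calcium dye fluorescence, Fluo-4 NW | dosing = compound delivered in addition one of three | read-out = B-scored fluorescence response ratio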
RGS4 pot = RGS4 potentiators or activators, primary screen, cell-based, HEK293 M3R inducible RGS4, calcium flux | carbachol calcium flux Fluo4; active compounds read low | B-score at 10 µM | 310,000 tested, 0.92% active | AID 463111, 2010;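 active = B-score of the integrated calcium signal more than 4 SD below the library mean, with starting fluorescence not abnormally high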;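 also: negative B-score means reduced calcium response which marks RGS4 activation or potentiation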
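test system = HEK293 cells with stable M3R and inducible RGS4 | schedule = recording 10 s baseline at 1 Hz, 100 s post-agonist | technique = Fluo4-AM (2 µM) calcium-flux fluorescence, kinetic read | measure = Agonist-evoked peak-minus-minimum fluorescence over baseline, integrated ratio, B score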
RGS4 inh = RGS4 inhibitors, primary screen, cell-based, HEK293 M3R inducible RGS4, calcium flux | Regulator of G-protein signaling 4 (Homo sapiens), P49798 | B-score at 10 µM | Fluo-4 calcium flux; active compounds read high; triggered by carbachol at its EC20 | AID 463165, 2010 | 310,000 tested, 0.45% active;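 active = B-score, a plate-corrected calcium signal, over three deviations above library mean, with baseline fluorescence within five deviations of library mean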;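 also: RGS4 expression induced by doxycycline in cells with stable M3 receptor; B-score is computed from the integrated fluorescence ratio over baseline after carbachol; higher B-score means a larger calcium signal and so more RGS4 inhibition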
Target sequence (P49798 whole entry, looked up): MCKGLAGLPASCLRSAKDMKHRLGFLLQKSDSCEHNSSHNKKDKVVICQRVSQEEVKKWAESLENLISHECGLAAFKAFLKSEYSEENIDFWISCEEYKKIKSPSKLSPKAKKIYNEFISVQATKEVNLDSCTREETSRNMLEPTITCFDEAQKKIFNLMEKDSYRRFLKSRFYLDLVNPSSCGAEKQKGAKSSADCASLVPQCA
MrgX1 allo act = positive allosteric modulators of MrgX1, primary screen, HEK293 cells, Fluo-4 calcium flux; 310,000 tested, 0.63% active; Mas-related G-protein coupled receptor member X1 (Homo sapiens), Q96LB2; B-score at 10 µM; FDSS; active compounds read high;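 active = plate-corrected calcium response at least 3 library SD above typical, normal starting fluorescence, not activating the receptor alone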;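 also: compound read alongside a low EC10 to EC30 dose of BAM8-22 agonist; peak minus trough fluorescence over baseline measured at the second addition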
MrgX1 antag conf = MrgX1 receptor antagonists, duplicate retest, confirmation, HEK293 cells, Fluo-4 calcium flux; shares compounds with MrgX1 antag; BAM8-22 calcium flux; active compounds read low; remaining BAM8-22 calcium response % of control (active compounds read low), % at 10 µM; 2,300 tested, 19% active; AID 602420, 2012;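 active = remaining agonist calcium response no higher than 100% minus 3 SD of agonist-only control wells, with starting fluorescence near control levels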;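 also: agonist BAM8-22 given at a near maximal EC90 to ECmax level; peak minus minimum fluorescence divided by baseline after agonist addition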
HEK293 Ca flux = nonspecific calcium signal in parental HEK293, confirmation, counter-screen for MrgX1 antagonist project, parental HEK293 cells, Fluo-4 calcium flux | shares compounds with MrgX1 antag | Fluo-4 calcium fluorescence, FDSS | 4,000 tested, 2% active | fluorescence ratio F(max-min)/F0 at 10 µM;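 active = duplicate-averaged calcium fluorescence ratio at least three times the standard deviation of buffer wells, a nonspecific response in parental cells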
HEK293 Ca counter = calcium response in parental HEK293 cells, primary screen, counter-screen for MrgX1 allosteric activator project, cell-based, Fluo-4 calcium flux, duplicate. AID 624114, 2012. Fluo-4 fluorescence ratio; active compounds read high. fluorescence ratio F(max-min)/F0 at 10 µM. 4,000 tested, 0.4% active. shares compounds with MrgX1 antag;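 active = calcium fluorescence ratio, averaged over duplicates, at least 3 SD of the buffer-well ratio, meaning a nonspecific response in receptor-free cells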;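 also: untransfected parental HEK293 lacking MrgX1 used as counterscreen for MrgX1 allosteric activators; fluorescence change taken during the second addition on a kinetic imager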
HEK293 Ca cntr2 = calcium response in parental HEK293 cells, primary screen, counter-screen for MrgX1 agonist project, cell-based, Fluo-4 calcium flux, duplicate, agonist mode; 4,000 tested, 8.7% active; Fluo-4 calcium fluorescence (FDSS); active compounds read high; shares compounds with MrgX1 antag; fluorescence ratio F(max-min)/F0 at 10 µM;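 active = calcium fluorescence ratio at least three times the spread of buffer wells, meaning a non-specific response in parental cells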
* hit, by the source's call; i = inactive; . = no result shown.

SMILES	MrgX1 antag	MrgX1 ag	RGS4 pot	RGS4 inh	MrgX1 allo act	MrgX1 antag conf	HEK293 Ca flux	HEK293 Ca counter	HEK293 Ca cntr2
CN1CCN(c2ccc(-c3ccnn3C(=O)Nc3cccc(C(F)(F)F)c3)cc2)CC1	i	i	i	i	i	.	.	.	.
C(=N\n1cnnc1)/c1ccc2ncccc2c1	-4.7*	i	i	i	i	i	i	i	i
CCn1cc(CN2CCc3c([nH]c4ccccc34)C2c2cccc(OC)c2OC)c(C)n1 (centres undefined)	-5.4*	i	i	i	i	i	i	i	i
COc1ccc(NC(=O)CSc2nnc(Cn3nnc4ccccc43)n2C)cc1	i	i	.	.	i	.	.	.	.
C/C=C/c1ccc(Oc2nnnn2-c2ccc(C(=O)O)cc2)c(OC)c1	-4.6*	i	i	i	i	i	i	i	i
OC[C@H]1OC(O)[C@H](O)[C@@H]1O (some centres undefined)	i	i	.	.	i	.	.	.	.
Cc1ccc(-c2cc3nn(-c4ccccc4)c(N)c3c(=O)o2)cc1	i	i	i	i	i	.	.	.	.
CCCCN1CC[C@H]2C=CC[C@@H](C(=O)NCCc3ccccc3)[C@H]2C1=O	-6.1*	i	i	i	i	i	i	i	i
COc1ccccc1N1CCSC1C(N)=O (centres undefined)	-7.1*	i	i	i	i	i	i	i	i
C=CCSc1nc(C)cc(C(=O)OCC)c1C#N	i	i	i	i	i	.	.	.	.
CC(C)(CNC(=O)/C=C/c1ccc(F)cc1)CNC(=O)/C=C/c1ccc(F)cc1	i	i	i	i	i	.	.	.	.
COc1ccc(NC(=O)CN(C)C(=O)Cc2ccc(S(=O)(=O)N3CCOCC3)s2)cc1	i	i	i	i	i	.	.	.	.
CC(C)c1ccccc1NC(=O)COC(=O)Cc1c[nH]c2ccccc12	-19*	i	i	i	i	i	i	i	i
CCCCNc1nc2c(c(=O)n(Cc3ccccc3)c(=O)n2C)n1C	i	i	i	i	i	.	.	.	.
COc1ccc(Cl)cc1NC(=O)CN(C)C(=O)Cc1ccsc1	-6.8*	i	i	i	i	i	i	i	i
Fc1ccc(NC(=S)Nc2cccnc2)cc1Cl	-5.6*	i	i	i	i	i	i	i	i
O=C(c1cccc(-n2cccc2)c1)N1CCN(S(=O)(=O)c2ccccc2)CC1	i	i	i	i	i	.	.	.	.
Cc1ccccc1NC(=O)COC(=O)c1ccccc1SCC(=O)N1CCCC1	i	i	i	i	i	.	.	.	.
CCOc1cc(N2CCOCC2)c(OCC)cc1NC(=O)COC(=O)COc1cc(C)cc(C)c1	i	i	i	i	i	.	.	.	.
Cc1nc2ccc(N)cc2s1	-5.6*	i	i	i	i	i	i	i	i
Cc1nn(-c2nnc(NC3CCCCC3)nn2)c(C)c1Br	-4.5*	i	i	i	i	i	i	i	i
CSc1cccc(NC(=O)C2CCCN(S(=O)(=O)c3ccc(F)cc3)C2)c1 (centres undefined)	-6.5*	i	i	i	i	67%*	i	i	i
O=C(c1ccc(Br)o1)N1CCN(C23CC4CC(CC(C4)C2)C3)CC1	-5*	i	i	i	i	i	i	i	i
Cc1ccc(NC(=O)c2cc(C(=O)Nc3ccc(C)cc3)n(C)n2)cc1	i	i	i	i	i	.	.	.	.
CCOC(=O)Cn1c(=O)cc(C)c2ccccc21	-8.5*	i	i	i	i	i	i	i	i
SMILES	MrgX1 antag	MrgX1 ag	RGS4 pot	RGS4 inh	MrgX1 allo act	MrgX1 antag conf	HEK293 Ca flux	HEK293 Ca counter	HEK293 Ca cntr2
O=C(COc1ccccc1)Nc1cccc(-c2nc3cc4ccccc4cc3[nH]2)c1	-5.1*	i	i	i	i	78%*	i	i	i
COc1ccc(-c2nc(C#N)c(N3CCC(C)CC3)o2)cc1	i	i	i	i	i	.	.	.	.
Cc1ccc(Cc2c(C)nc3nc(SCC(=O)NCCCN4CCOCC4)nn3c2C)cc1	i	i	i	i	i	.	.	.	.
c1ccc(CN2CCN(c3cnc4ccccc4n3)CC2)cc1	-8.8*	i	i	i	i	i	i	i	i
O=C(O)c1ccc2nc(-c3ccccc3)c(-c3ccccc3)nc2c1	i	i	i	i	i	.	.	.	.
Cc1cc(C)n(-c2nnc(C)n2N)n1	-5.9*	i	i	i	i	85%*	i	i	i
Cc1ccsc1C(=O)N(Cc1nnc(-c2ccccc2Cl)o1)C1CC1	-5.8*	i	i	i	i	i	i	i	i
Cc1cc(-c2ccccc2)nc(SCC(=O)N2CCCC2)n1	-5.4*	i	i	i	i	i	i	i	i
COc1ccccc1-c1nnc(SC2CCc3ccccc3NC2=O)s1 (centres undefined)	-6.4*	i	i	i	i	i	i	i	i
Cc1noc(C)c1-c1nc(CSc2ccccc2)no1	i	i	i	i	i	.	.	.	.
O=C(c1cccc(C(=O)N2CCN(c3ncccn3)CC2)c1)N1CCN(c2ncccn2)CC1	i	i	i	i	i	.	.	.	.
